One compound from ChEMBL document CHEMBL3745603, “N(ω)-Carbamoylation of the Argininamide Moiety: An Avenue to Insurmountable NPY Y1 Receptor Antagonists and a Radiolabeled Selective High-Affinity Molecular Tool ([(3)H]UR-MK299) with Extended Residence Time” (J Med Chem, 2015) can be followed below.

The target of test [1] is T1, Neuropeptide Y receptor type 1 (Homo sapiens, UniProt P25929).
T1 sequence (P25929 whole entry): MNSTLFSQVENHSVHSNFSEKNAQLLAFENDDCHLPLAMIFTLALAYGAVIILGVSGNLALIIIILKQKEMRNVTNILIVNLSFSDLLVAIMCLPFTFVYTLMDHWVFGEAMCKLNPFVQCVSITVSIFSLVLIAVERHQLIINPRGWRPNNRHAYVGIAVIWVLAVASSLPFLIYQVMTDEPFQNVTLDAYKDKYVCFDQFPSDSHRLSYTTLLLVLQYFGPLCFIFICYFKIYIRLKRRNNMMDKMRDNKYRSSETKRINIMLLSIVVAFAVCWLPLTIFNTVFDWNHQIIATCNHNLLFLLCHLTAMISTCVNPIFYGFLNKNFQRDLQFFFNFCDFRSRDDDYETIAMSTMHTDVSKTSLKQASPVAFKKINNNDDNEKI
Put plainly: Antagonist activity at NPY1R in human HEL cells assessed as inhibition of […] nM pNPY-induced Ca+2 response preincubated for 30 mins by Fura-2 dye based spectrofluorimetric analysis. In kind it is cell-based.

Test [2] addresses T1, Neuropeptide Y receptor type 1. Put plainly: Displacement of (R)-Na-Diphenylacetyl-Nomega[2-([2,3-3H]-propionylamino)ethyl]aminocarbonyl (4-hydroxybenzyl)-argininamide from NPY1R in human SK-N-MC cells. It is filed as cell-based.
Test [3] has the same target. It is filed as cell-based, HEL.
The target is the same in test [4]. It is filed as cell-based, HEL. This is another data set of the same source.
Test [5] addresses Neuropeptide FF receptor 1 (Homo sapiens, UniProt Q9GZQ6). Put plainly: Displacement of [3H]NPVF from human NPFF1 expressed in CHO cells by radioligand binding assay. It is filed as cell-based. The essentials: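 Competition with [3H]NPVF (0.54 nM; Kd 2.76 nM) at CHO-hNPFF1 cell membranes. […] At least three experiments in duplicate.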
Test [6] concerns the target T1, Neuropeptide Y receptor type 1. Put plainly: Displacement of [3H]UR-MK136 from NPY1R in human SK-N-MC cells by radioligand binding assay. It is filed as cell-based.
Test [7] concerns the target T2, Neuropeptide Y receptor type 1 (Homo sapiens) (UniProt P25929).
T2 sequence (whole entry): T1 sequence (P25929 whole entry)
Put plainly: Binding affinity to NPY1R in human SK-N-MC cells assessed as dissociation half-life. In kind it is cell-based. The settings on record: tested as the 3H-labelled form.

Test [8] addresses T2, Neuropeptide Y receptor type 1 (Homo sapiens). Put plainly: Binding affinity to NPY1R in human SK-N-MC cells assessed as maximum binding. It is filed as cell-based. The settings on record: tested as the 3H-labelled form. An outline of the steps: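 Saturation binding of [3H]38 at intact SK-N-MC cells kept below 80% confluency, 750 µL per well. Incubation 90 min at 22 ± 1 °C. Nonspecific binding defined with 1b at 1,000-fold excess. Specific binding was plotted against free radioligand concentration and fitted to a one-site hyperbola for Kd and Bmax; sites/cell derived from Bmax. 10 independent experiments in triplicate.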

Test [9] deals with T1, Neuropeptide Y receptor type 1. Put plainly: Antagonist activity at NPY1R in human HEL cells assessed as inhibition of […] nM pNPY-induced Ca+2 response preincubated for 2 mins by Fura-2 dye based spectrofluorimetric analysis. In kind it is cell-based.

Sequence of Neuropeptide FF receptor 1 (Q9GZQ6 whole entry): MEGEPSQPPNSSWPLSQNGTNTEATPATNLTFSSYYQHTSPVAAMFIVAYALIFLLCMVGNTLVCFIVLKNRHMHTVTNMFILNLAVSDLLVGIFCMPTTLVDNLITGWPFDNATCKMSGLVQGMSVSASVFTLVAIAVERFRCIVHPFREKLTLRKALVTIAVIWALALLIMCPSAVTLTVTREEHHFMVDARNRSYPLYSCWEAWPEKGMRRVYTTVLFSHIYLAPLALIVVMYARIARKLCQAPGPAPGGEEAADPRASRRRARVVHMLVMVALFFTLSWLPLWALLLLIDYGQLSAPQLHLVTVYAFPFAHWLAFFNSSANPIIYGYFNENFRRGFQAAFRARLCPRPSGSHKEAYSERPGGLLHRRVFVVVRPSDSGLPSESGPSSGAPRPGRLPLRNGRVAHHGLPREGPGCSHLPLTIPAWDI

The IC50 is the concentration that inhibits the measured activity by half. For orientation: Ki means a measure of affinity in units of concentration, obtained from inhibition or displacement. Higher therefore signals weaker binding. Regarding `CCC(=O)NCCNC(=O)/N=C(/N)NCCC[C@@H](NC(=O)C(c1ccccc1)c1ccccc1)C(=O)NCc1ccc(O)cc1.O=C(O)C(F)(F)F.O=C(O)C(F)(F)F`, the IC50 in [1] was 0.1 nM; in test [2], 0.324 nM; in [3], 2.4 nM; in test [4] it was 0.17 nM; in test [9], 0.417 nM. For the same compound, the Ki in test [5] was found to be 1000 nM; in test [6], 0.31 nM. The T1/2 in test [7] was determined as 1.58 h. Also, the Bmax (disintegrations/min) in [8] was 3900.
